Test [1] deals with Pseudomonas aeruginosa. Description: Antibacterial activity against Pseudomonas aeruginosa assessed as growth inhibition at 50 ug/ml after 24 hrs by microplate reader analysis. Type of test: functional. To be noted: read-out: GI.
The subject of test [2] is Pseudomonas aeruginosa. In words: Antibiofilm activity against Pseudomonas aeruginosa at 50 ug/ml after 24 hrs by microplate reader analysis. Format: functional.
Test [3] deals with Pseudomonas aeruginosa. Description: Antibacterial activity against Pseudomonas aeruginosa assessed as growth inhibition after 24 hrs by microplate reader analysis. Format: functional, organism-based. The method in brief: (§1)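 IC50 for growth and biofilm formation found by serial dilution to the concentration giving 50% inhibition.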
In test [4] the test system is Pseudomonas aeruginosa. Description: Inhibition of MDH in Pseudomonas aeruginosa biofilm after 48 hrs by UV-spectrophotometry. The method in brief:
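MDH in biofilm read as the change in absorbance of the reaction mixture at 340 nm, relative to untreated controls; mean ± standard deviation.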

Test [5] concerns Pseudomonas aeruginosa. Description: Reduction of extracellular DNA in Pseudomonas aeruginosa biofilm after 48 hrs by UV-spectrophotometry. Format: functional, organism-based. The essentials:
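eDNA measured as the change in absorbance of biofilm lysate at 260 nm versus untreated controls; mean ± standard deviation.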

In test [6] the test system is Pseudomonas aeruginosa. Description: Antibiofilm activity against Pseudomonas aeruginosa after 24 hrs by microplate reader analysis. Type of test: functional, organism-based. The method in brief:
as §1

In brackets after ≈: the same amount, converted by molar mass.

For orientation: inhibition means how much of the control response was suppressed. `CCOC(=O)C1=C(Nc2cc(C)cc(C)c2)C(=O)N(c2cc(C)cc(C)c2)C1C(=O)OCC` (stereo not drawn): in test [1], the inhibition of growth at 50 µg/mL stood at 32.5%. Further, the inhibition at 50 µg/mL in test [2] was found to be 28.9%.

With `CCOC(=O)C1=C(Nc2cccc(F)c2)C(=O)N(c2cccc(F)c2)C1C(=O)OCC` (stereo not drawn), the inhibition of growth at 50 µg/mL in test [1] came to 20.3%. In test [2], this compound returned an inhibition at 50 µg/mL of 27.5%.

As a reminder, the IC50 is the concentration needed to halve the response being measured. For the compound `CCOC(=O)C1=C(Nc2ccccc2)C(=O)N(c2ccccc2)C1C(=O)OCC` (stereo not drawn), the IC50 in test [3] stood at 50 µg/mL (≈ 127 µM). The inhibition of growth at 50 µg/mL in test [1] amounted to 50.4%. Besides, testing at 50 µg/mL in test [2] gave an inhibition of 35.5%.

For `CCOC(=O)C1=C(Nc2ccc(C)cc2)C(=O)N(c2ccc(C)cc2)C1C(=O)OCC` (stereo not drawn), in test [1], the inhibition of growth at 50 µg/mL was 34%. This compound displayed an inhibition at 50 µg/mL in test [2] of 13.6%.

Turning to `CCOC(=O)C1=C(Nc2cccc(C(=O)OCC)c2)C(=O)N(c2cccc(C(=O)OCC)c2)C1C(=O)OCC` (stereo not drawn), the inhibition of growth at 50 µg/mL in test [1] is 15.4%. The inhibition at 50 µg/mL in test [2] is 42%.

Take `CCOC(=O)C1=C(Nc2ccc(C(=O)OCC)cc2)C(=O)N(c2ccc(C(=O)OCC)cc2)C1C(=O)OCC` (stereo not drawn): the inhibition of growth at 50 µg/mL in test [1] was 44.7%. The compound also yielded an inhibition at 50 µg/mL in test [2] of 37.8%.

As for `CCOC(=O)C1=C(Nc2cccc(C)c2)C(=O)N(c2cccc(C)c2)C1C(=O)OCC` (stereo not drawn), the IC50 in test [3] was 48.4 µg/mL (≈ 115 µM). Further, the inhibition of growth at 50 µg/mL in test [1] amounted to 55.5%. In test [2], the inhibition at 50 µg/mL came out at 29.3%.

Take `CCOC(=O)C1=C(Nc2ccc(Br)cc2)C(=O)N(c2ccc(Br)cc2)C1C(=O)OCC` (stereo not drawn): the IC50 was 38.4 µg/mL (≈ 69.5 µM) in test [3] and 39 µg/mL (≈ 70.6 µM) in test [6]. Moreover, in test [4], the inhibition result is “Dose-dependent effect”. In addition, the inhibition of growth at 50 µg/mL in test [1] amounted to 76.8%. The same compound came in with an inhibition at 50 µg/mL in test [2] of 65.4%. For the same compound, the Activity entry in test [5] is “Dose-dependent effect”.

Turning to `CCOC(=O)C1=C(Nc2ccc(Cl)cc2)C(=O)N(c2ccc(Cl)cc2)C1C(=O)OCC` (stereo not drawn), the IC50 in test [3] is 41.6 µg/mL (≈ 89.8 µM). Besides, in test [1], the inhibition of growth at 50 µg/mL was found to be 68.6%. Also, in test [2], the inhibition at 50 µg/mL came to 20.7%.

Regarding `CCOC(=O)C1=C(NC2CC2)C(=O)N(C2CC2)C1C(=O)OCC` (stereo not drawn), the inhibition of growth at 50 µg/mL in test [1] turned out to be 26.6%. For the same compound, 50 µg/mL produced 11.8% inhibition in test [2].

`CCOC(=O)C1=C(Nc2cccc(Cl)c2)C(=O)N(c2cccc(Cl)c2)C1C(=O)OCC` (stereo not drawn): the IC50 in test [3] turned out to be 27.8 µg/mL (≈ 60 µM); in test [6], 28.8 µg/mL (≈ 62.2 µM). For the same compound, the inhibition entry in test [4] was “Dose-dependent effect”. Moreover, the inhibition of growth at 50 µg/mL in test [1] was 83%. Moreover, in test [2], at 50 µg/mL the inhibition was 70.2%. In test [5], the Activity result is “Dose-dependent effect”.

For the compound `CCOC(=O)C1=C(NC2CCC2)C(=O)N(C2CCC2)C1C(=O)OCC` (stereo not drawn), the inhibition of growth at 50 µg/mL in test [1] was 40.9%. In test [2], this compound displayed an inhibition at 50 µg/mL of 41.3%.

Regarding `CCOC(=O)C1=C(Nc2ccc(OC)cc2)C(=O)N(c2ccc(OC)cc2)C1C(=O)OCC` (stereo not drawn), the IC50 is 34.2 µg/mL (≈ 75.3 µM) in test [3] and 40.2 µg/mL (≈ 88.5 µM) in test [6]. Besides, in test [4], the inhibition entry is “Dose-dependent effect”. Further, in test [1], the inhibition of growth at 50 µg/mL turned out to be 80.8%. The compound also had an inhibition at 50 µg/mL in test [2] of 61.4%. Also, the Activity entry in test [5] is “Dose-dependent effect”.

On to `CC[C@H]1OC(=O)[C@H](C)[C@@H](O[C@H]2C[C@@](C)(OC)[C@@H](O)[C@H](C)O2)[C@H](C)[C@@H](O[C@@H]2O[C@H](C)C[C@H](N(C)C)[C@H]2O)[C@](C)(O)C[C@@H](C)C(=O)[C@H](C)[C@@H](O)[C@]1(C)O` [ERYTHROMYCIN], for which the IC50 in test [3] is 33.2 µg/mL (≈ 45.2 µM). Also, the inhibition result in test [4] was “Dose-dependent effect”. Further, the inhibition of growth at 50 µg/mL in test [1] came to 67.6%. The compound further displayed an inhibition at 50 µg/mL in test [2] of 45.7%. Besides, the Activity result in test [5] was “Dose-dependent effect”.

For the compound `CCOC(=O)C1=C(Nc2ccc(OCC)cc2)C(=O)N(c2ccc(OCC)cc2)C1C(=O)OCC` (stereo not drawn), the IC50 is 46.6 µg/mL (≈ 96.6 µM) in test [3] and 48.4 µg/mL (≈ 100 µM) in test [6]. Besides, the inhibition result in test [4] was “Dose-dependent effect”. Besides, in test [1], the inhibition of growth at 50 µg/mL was 63.1%. The compound further gave an inhibition at 50 µg/mL in test [2] of 53.8%. Also, in test [5], the Activity result is “Dose-dependent effect”.

Regarding `CCOC(=O)C1=C(Nc2ccc(CC)cc2)C(=O)N(c2ccc(CC)cc2)C1C(=O)OCC` (stereo not drawn), the IC50 is 42.2 µg/mL (≈ 93.7 µM) in test [3] and 47.4 µg/mL (≈ 105 µM) in test [6]. Also, in test [4], the inhibition result is “Dose-dependent effect”. Also, the inhibition of growth at 50 µg/mL in test [1] worked out at 65.8%. In addition, 50 µg/mL produced 53.2% inhibition in test [2]. Further, the Activity entry in test [5] was “Dose-dependent effect”.

Source of the values: ChEMBL document CHEMBL3351850, “Synthesis and anti-biofilm activities of dihydro-pyrrol-2-one derivatives on Pseudomonas aeruginosa” (Bioorg Med Chem Lett, 2015).
